In ChEMBL document CHEMBL1154145, “Inhibitory effect of macabarterin, a polyoxygenated ellagitannin from Macaranga barteri, on human neutrophil respiratory burst activity” (J Nat Prod, 2008):
Converted amounts (≈) assume the structure as drawn.

How the values were obtained:
[1] = Antiinflammatory activity in human neutrophils assessed inhibition of superoxide anions production; type: functional, cell-based; settings: Neutrophil
How it was run: (§1)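 Neutrophils came from heparinized blood of healthy volunteers, diluted with modified Hank's solution (MHS, pH 7.4), left 20 min at RT, then Ficoll-separated (>97% trypan-blue viable). 1.0 × 10^4 cells/mL in MHS with 250 µM WST-1 and compound were equilibrated at 37 °C. Opsonized zymosan A (15 mg/mL, pooled human serum) was added to start the reaction. A450 was read. Inhibition was calculated against a DMSO blank from five replicates.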

[2] = Antiinflammatory activity in human neutrophils assessed as respiratory burst inhibition at 1000 ug/ml by WST-1 assay; type: functional; settings: Neutrophil; how it was run: as §1

Structure (SMILES)	IC50 [1] [µg/mL]	inhibition at 1000 µg/mL [2] [%]
COc1ccc2c(c1)c(CC(=O)O)c(C)n2C(=O)c1ccc(Cl)cc1 [INDOMETHACIN]	758 (≈ 2120 µM)	58.8
COc1c(O)cc2c(=O)oc3c(O)c(O)cc4c(=O)oc1c2c34		13.7
COc1c(O[C@@H]2OC[C@@H](O)[C@H](O)[C@H]2O)cc2c(=O)oc3c(O)c(O)cc4c(=O)oc1c2c34		29.1
O=C(O)c1cc(O)c(O)c(O)c1 [GALLIC ACID]		42.9
CC(=O)Oc1ccccc1C(=O)O [ASPIRIN]	279 (≈ 1550 µM)	70.5
O=c1oc2c(O)c(O)cc3c(=O)oc4c(O)c(O)cc1c4c23 [ELLAGIC ACID]		27.1
O=C(O[C@@H]1O[C@@H]2COC(=O)c3cc(O)c(O)c(O)c3-c3c(cc(O)c(O)c3O)C(=O)O[C@@H]3[C@H]1OC(=O)c1cc(O)c(O)c4c1C1C5(C[C@]6(O)OC[C@@H](O)[C@@H]6C[C@@H]5C(O)(O)C(O)(O)[C@]1(O)O4)C(=O)O[C@@H]32)c1cc(O)c(O)c(O)c1 (stereo partly specified) [MACABARTERIN]	821 (≈ 746 µM)	73.2
COc1cc2ccc(=O)oc2cc1O [SCOPOLETIN]		31.2
